Dyrk1A ADPGlo = Dyrk1A (rat) kinase inhibition. Q63470. ADP-Glo luminescence, NFATc1 peptide. inhibition, % at 12.5 µM. hit rate 0.43% among 310,000. AID 504441; in the data active means inhibition above about 50%;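 further: plate controls were vehicle with enzyme for no effect and no enzyme for full effect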
Rtt109 HAT inh = inhibitors of Candida albicans Rtt109/Vps75 histone acetyltransferase; Q5AAJ8; purified Rtt109/Vps75, ThioGlo CoA-SH fluorescence, 4 h; inhibition, % at 34.9 µM; hit rate 0.16% among 330,000; AID 540336;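 active means inhibition of at least 50% in every replicate; inconclusive means best replicate reaches 50% inhibition but some replicates fall short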
CAL PDZ FP-1 = CAL PDZ (human) peptide binding inhibition. hit rate 0.92% among 300,000. purified CAL PDZ, TMR-peptide fluorescence polarization, 1 h. Q9HD26. inhibition, % at 24.9 µM;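 active means mean inhibition of at least 30% with at least half of replicates also reaching 30%; inconclusive means no clear call, values can overlap the other calls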;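 further: 0% = DMSO neutral control and 100% = excess unlabeled competitor peptide PRC23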
dFosB act-1 = mouse delta FosB homodimer activation | P13346 | hit rate 0.99% among 340,000 | activation, % at 25 µM | purified delta FosB, TAMRA-CDK5 oligo fluorescence polarization; percent of positive-control signal above neutral wells;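 active means mean activation above about 17%, with every replicate also reaching it, limit read from the data, passing the limit was not always enough; inconclusive means only one of the two conditions met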
CDK5 p35 inh = blocks human CDK5/p35 kinase activity; Q00535+Q15078; Recombinant CDK5/p35, ADP-Glo luminescence, 60 min; inhibition, % at 10 µM; hit rate 0.01% among 330,000;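 active means highest replicate inhibition of at least 50% and at least 75% of replicates reaching 50%; inconclusive means only one of the two criteria met; inactive means both criteria failed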;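 further: plate controls were DMSO neutral control for no effect and GW8510 at 10 µM for full effect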
Target sequence (Q00535 whole entry, looked up): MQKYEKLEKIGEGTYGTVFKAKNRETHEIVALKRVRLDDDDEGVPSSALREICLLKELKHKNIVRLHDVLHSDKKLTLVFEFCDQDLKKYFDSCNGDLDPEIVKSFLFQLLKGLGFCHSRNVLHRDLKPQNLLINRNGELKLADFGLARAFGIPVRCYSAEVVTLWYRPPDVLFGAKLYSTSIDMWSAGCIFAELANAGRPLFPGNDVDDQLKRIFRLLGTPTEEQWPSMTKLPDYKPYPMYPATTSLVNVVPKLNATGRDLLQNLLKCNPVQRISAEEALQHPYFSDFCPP
Target sequence (Q15078 whole entry, looked up): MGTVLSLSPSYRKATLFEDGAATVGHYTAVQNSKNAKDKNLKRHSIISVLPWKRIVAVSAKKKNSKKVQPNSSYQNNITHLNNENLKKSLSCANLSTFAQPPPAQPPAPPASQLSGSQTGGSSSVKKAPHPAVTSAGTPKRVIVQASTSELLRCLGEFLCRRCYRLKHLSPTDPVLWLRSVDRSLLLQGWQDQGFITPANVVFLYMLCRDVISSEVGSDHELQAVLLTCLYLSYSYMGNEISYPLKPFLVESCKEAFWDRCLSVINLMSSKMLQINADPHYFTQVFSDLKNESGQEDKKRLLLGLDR
CAL PDZ FP-2 = inhibitors of human CAL PDZ peptide binding. Q9HD26. purified CAL PDZ, TMR-peptide fluorescence polarization, 1 h. inhibition, % at 20 µM. hit rate 0.02% among 330,000;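 active means highest replicate inhibition of at least 40%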;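 further: plate controls were DMSO neutral control wells for no effect and unlabeled competitor peptide control wells for full effect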
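Material: tagged CAL PDZ domain; buffer or medium: 25 mM sodium phosphate pH 7.4, 150 mM NaCl, TCEP, IgG, Thesit; compound dosing: single point, 20 µM; schedule: 1 h incubation at room temperature before polarization reading; measured by: FP readout, S and P plane fluorescence; read-out basis: percent inhibition from loss of millipolarization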
dFosB act-2 = enhances mouse delta FosB homodimer binding to DNA; shares compounds with dFosB act-1; purified delta FosB, TAMRA-CDK5 oligo fluorescence polarization; normalised: neutral wells 0, positive control 100; activation, % at 24.9 µM; 2,400 tested, under 10 active; AID 588690;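 active means highest replicate activation at or above 34% and every replicate reaching that threshold; inconclusive means meets only one of the two criteria; inactive means meets neither criterion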;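 further: higher polarization means more probe DNA bound by delta FosB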
* = called active by the depositor; ? = inconclusive; / = not tested or not shown. Shown are actives, neighbours in structure and some others; about 2.2% of the full set was active somewhere.

SMILES | Dyrk1A ADPGlo | Rtt109 HAT inh | CAL PDZ FP-1 | dFosB act-1 | CDK5 p35 inh | CAL PDZ FP-2 | dFosB act-2
COc1cccc(NC(=O)Nc2cc(NC(=O)Nc3cccc(OC)c3)c(C)nc2C)c1 | 2 | 1 | -3 | 18* | 0 | -3 | 2
Cc1ccc2nc(-c3cccc(Br)c3)cc(C(=O)NC3=NCCS3)c2c1 | / | -11 | -1 | 44* | -1 | 20 | -1
COc1ccccc1NC(=O)NNC(=O)COc1ccc2ccccc2c1 | 3 | -9 | -3 | 21* | 0 | -1 | 2
COc1cccc(NS(=O)(=O)c2ccc3[nH]cc(C(=O)NC4CC4)c(=O)c3c2)c1 | -6 | 22 | -2 | -27 | 1 | -2 | /
Cc1ccc(NC(=O)NNC(=O)c2cc3ccccc3cc2O)cc1C | 3 | -2 | -3 | 54* | 1 | 0 | 4
Cc1ccc(-n2c(=O)c3ccc(C(=O)NCc4ccco4)cc3n(Cc3ccccc3C#N)c2=O)cc1 | -1 | 7 | -1 | 8 | -1 | -3 | /
Cc1ccc(C(=O)CCC(=O)NNC(=O)c2ccccc2O)cc1 | 5 | 1 | -3 | 23* | 0 | -1 | -1
CCS(=O)(=O)C(C)(CCl)C(=O)Nc1ccc(C(=O)OC)cc1 (stereo not given) | 2 | 7 | -5 | -4 | 0 | -1 | /
Cc1ccc(NC(=O)Cn2c(=O)c3cccn3c3ccccc32)c(C)c1 | -6 | -1 | -3 | 46* | 0 | -2 | 6
COc1ccc(OC)c(C2c3[nH]c4ccccc4c3C[C@H]3C(=O)N(C4CC4)CC(=O)N23)c1 (stereo not given in full) | 2 | -7 | 13 | -2 | -1 | -1 | /
CCOc1ccc(Br)cc1C(=O)Nc1ccc(C(=O)NCC(C)C)cc1 | 9 | 15 | / | 74* | 0 | -2 | 2
COc1ccc(C2c3ccc4ccccc4c3Oc3ncn(Cc4ccco4)c(=N)c32)cc1OC (stereo not given) | 1 | 6 | -9 | 53* | 0 | -2 | 5
COC(=O)c1ccc(Nc2cc(C)nc3ccc(C)cc23)cc1 | 7 | 1 | 7 | -8 | 1 | -3 | /
CNc1c(NS(=O)(=O)c2ccc(F)c(Cl)c2)c(=O)oc2ccccc12 | -8 | 2 | -5 | -5 | -1 | -2 | /
COc1ccccc1/C=N\NC(=O)c1c(C)nc2ccc(Cl)cn12 | 21 | -1 | 1 | -25 | -1 | -1 | /
COc1ccc(/C=N/Nc2nc(Nc3ccccc3)nc(N3CCCC3)n2)cc1[N+](=O)[O-] | -3 | 1 | 20 | 62* | -2 | 0 | ?
COc1ccc([C@@H]2CC(=O)c3c(O)cc(O[C@@H]4OC(CO[C@@H]5OC(C)[C@H](O)[C@H](O)C5O)[C@@H](O)[C@@H](O)C4O)cc3O2)cc1O (stereo not given in full) | 12 | 4 | 3 | 4 | 1 | -1 | /
Cc1c(Cl)cccc1NC(=O)Cn1cc(C(F)(F)F)cc(Cl)c1=O | 4 | 3 | -1 | 57* | 0 | -2 | 1
CC(=O)Nc1ccc(S(=O)(=O)N[C@@H](C)C(=O)OCC(=O)Nc2ccc3c(c2)OCCO3)cc1 | 12 | 0 | / | -6 | -7 | 0 | /
CCCNC(=O)CSc1nc(-c2cccs2)cc(C(F)(F)F)n1 | 8 | 17 | 1 | 1 | 0 | -1 | /
CNc1c(NS(=O)(=O)c2ccc(F)cc2)c(=O)oc2ccccc12 | 3 | 5 | -1 | 9 | -2 | -1 | /
CNS(=O)(=O)c1ccc(NC(=O)c2cc(-c3ccncc3)nc3ccc(Cl)cc23)cc1 | -5 | -3 | -2 | 69* | 0 | -1 | -1
COc1ccc(NC(=O)CCNC(=O)C2CCN(S(=O)(=O)c3ccc(OC)cc3)CC2)cc1 | 2 | -5 | -7 | -5 | 1 | -2 | /
CN(C)C=Nc1ncc2c3ccccc3n(Cc3ccccc3)c2c1C#N | -12 | 2 | / | 2 | -1 | 0 | /
COC(C[C@@H](O)C[C@@H](O)[C@@H](C)OCc1ccccc1)OC | 31 | 3 | -2 | 0 | -1 | 0 | /
SMILES | Dyrk1A ADPGlo | Rtt109 HAT inh | CAL PDZ FP-1 | dFosB act-1 | CDK5 p35 inh | CAL PDZ FP-2 | dFosB act-2
Cc1ccc(CNC(=O)c2cc3c(=O)n4ccccc4nc3n(Cc3ccco3)c2=N)cc1 | 1 | -8 | 0 | 25* | -1 | -1 | 0
O=C(Cn1nc(-c2ccccc2)ccc1=O)Nc1ccc(NC(=O)c2ccccn2)cc1 | 2 | 0 | / | 25* | -2 | -1 | 0
Cc1ccc(N2CC(C(=O)NC3=NCCS3)CC2=O)cc1C (stereo not given) | 0 | -3 | -13 | 3 | 0 | 0 | /
CCOC(=O)c1c(C)[nH]c(N=Nc2ccc(OC)cc2)c1C | -4 | 5 | -3 | -14 | 1 | 0 | /
O=c1[nH]cc(S(=O)(=O)N2CCN(c3cccc(Cl)c3)CC2)c(=O)[nH]1 | 6 | 0 | 0 | 0 | 1 | -2 | /
CSc1ccccc1NC(=O)COC(=O)c1ccc(-n2nc(C)cc2C)cc1 | / | -9 | / | -1 | 1 | -2 | /
COC(=O)c1cc(S(=O)(=O)N2CCCCC2C)c[nH]1 (stereo not given) | / | 7 | 7 | -3 | / | -2 | /
CCCCOc1ccc(C(=O)NCC(=O)NC2CC2)cc1 | -5 | -27 | 0 | 1 | -3 | -3 | /
Cc1cc(NC(=O)CSc2nc(N)c(NC(=O)c3ccccc3)c(=O)[nH]2)no1 | 3 | -2 | -3 | 11 | 0 | -3 | /
CCc1cc(C(=O)NNC(=O)c2csc(N3CCOCC3)n2)sc1C | 1 | 2 | -2 | -10 | 0 | -2 | /
Nc1nonc1-n1nnc(C(=O)N/N=C/c2ccccc2Cl)c1-c1ccc2c(c1)OCO2 | 0 | 16 | 6 | 25* | 0 | 1 | 0
COc1cc(C2/C(=C(\O)c3ccc4c(c3)CC(C)O4)C(=O)C(=O)N2CCN2CCOCC2)cc(OC)c1OC (stereo not given) | -4 | 5 | -1 | -6 | 0 | -2 | /
COc1ccc(NC(=O)Nc2ccccc2F)cc1Cl | -2 | 1 | -3 | 22* | 0 | -2 | 2
Cc1ccc2nc(-c3ccc(NC(=O)CSc4ccccc4)cc3)[nH]c2c1 | -7 | 8 | -3 | 25* | 1 | -3 | 5
CCCCCCOC(=O)c1ccc(N)cc1 | -4 | -2 | -2 | -1 | 1 | -1 | /
O=C(Nc1cccc([N+](=O)[O-])c1)Nc1cnccn1 | / | 1 | / | 27* | -3 | -1 | -6
COc1ccc(S(=O)(=O)N2CCN(c3nc(-c4cccnc4)nc4ccccc34)CC2)cc1 | 0 | -13 | 1 | 18* | 0 | -1 | -1
